The results in this text go back to the array DNA melting data of Ke et al. (doi:10.1101/2024.01.08.574731).

A short description of data set [1]: folding enthalpy; higher = less favourable; fluorescence melt of hairpins on a sequencing array, two-state fit. The conditions noted are these: sodium 0.088 M. The method, boiled down:
(§1)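 To match UV melts, fitted temperatures were raised by 9.35 °C. These fits were bootstrapped two-state models that gave melting temperature and folding enthalpy, combined by inverse variance over four replicates. The input was normalised Cy3 fluorescence of library hairpins with annealed Cy3 and quencher oligos on a sequenced MiSeq flow cell, imaged in 50 mM Na-HEPES pH 8.0, 25 mM NaCl in 2.5 °C steps up to 60 °C.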

Data set [2] is described as follows: melting temperature; fluorescence melt of hairpins on a sequencing array, two-state fit, raised by 9.35 °C to match UV melts. The conditions noted are these: sodium 0.088 M. The method, boiled down: as §1

In the case of GAGGTCCCGAAAGGGCTC (((..(((....)))))), the folding enthalpy in data set [1] is -13.7 kcal/mol. Besides, the Tm in data set [2] came to 37.6 °C.
In the case of GAGGTCCGAAAGGACTC (((.(((....)))))), the folding enthalpy in data set [1] is -11.9 kcal/mol. For the same sequence, in data set [2], the Tm is 47.9 °C.
The corresponding values for GAGGTCCGAAAGGATCTC (((.(((....))).))) are -37.9 kcal/mol and 59.6 °C.
In the same order, the values of GAGGTGGGAAACCACCTC (((((((....))))))) are -31 kcal/mol and 69.2 °C.
The corresponding values for GAGGTGGGAAACCGTCTC (((..((....))..))) are -8.21 kcal/mol and 31.1 °C.
As for GAGGTGGGAAACTACCTC (((((.(....).))))), the folding enthalpy in data set [1] is -41.1 kcal/mol. Also, the Tm in data set [2] was 49.7 °C.
In the same order, the values of GAGGTTGGAAACAATCTC (((.(((....))).))) are -35.5 kcal/mol and 44.1 °C.
In the case of GAGTAAGGAAACTTACTC (((((((....))))))), in data set [1], the folding enthalpy was -43.1 kcal/mol. The Tm in data set [2] turned out to be 52.1 °C.
The corresponding values for GAGTAAGGAAACTTGCTC (((.(((....))).))) are -27.8 kcal/mol and 40.3 °C.
In the same order, the values of GAGTACACGAAAGTGCTC (((..(((....)))))) are -14.9 kcal/mol and 33.7 °C.
For the sequence GAGTACGAAAGTAACCTC ((((((....)))..))), the folding enthalpy in data set [1] was -14.8 kcal/mol. The Tm in data set [2] turned out to be 27.8 °C.
The corresponding values for GAGTACGAAAGTATCCTC ((((((....)))..))) are -17.6 kcal/mol and 25.4 °C.
For GAGTACGAAAGTATGCTC ((((((....)))..))), the folding enthalpy in data set [1] is -20.8 kcal/mol. Moreover, in data set [2], the Tm came out at 31.5 °C.
The corresponding values for GAGTACGCGAAAGCGCTC (((..(((....)))))) are -10 kcal/mol and 34.6 °C.
On to GAGTAGCGAAAGCTGCTC (((.(((....))).))), for which the folding enthalpy in data set [1] was -36.6 kcal/mol. In addition, the Tm in data set [2] came out at 60.1 °C.
In the case of GAGTAGGGAAACCTGCTC (((.(((....))).))), in data set [1], the folding enthalpy is -34.5 kcal/mol. In data set [2], the Tm was 48.5 °C.
For the sequence GAGTCAGGAAACTGATTC ((.((((....)))).)), the folding enthalpy in data set [1] was -27.1 kcal/mol. Further, the Tm in data set [2] stood at 39.8 °C.
The corresponding values for GAGTCCCGAAAGGGGCTC (((.(((....))).))) are -28.9 kcal/mol and 69.2 °C.
Take GAGTCCCGAAAGGGTCTC (((.(((....))).))): in data set [1], the folding enthalpy is -30.6 kcal/mol. Besides, the Tm in data set [2] was 53 °C.
The corresponding values for GAGTCCGAAAGGAAACTC ((((((....)))..))) are -19.4 kcal/mol and 40.2 °C.
In the same order, the values of GAGTCCGAAAGGAAGCTC ((((((....)))..))) are -17.6 kcal/mol and 37.4 °C.
Turning to GAGTCCGAAAGGACACTC ((((((....)))..))), the folding enthalpy in data set [1] is -12.5 kcal/mol. The Tm in data set [2] was determined as 54.4 °C.
In the same order, the values of GAGTCCGAAAGGACCTC ((((((....))).))) are -13.2 kcal/mol and 54.5 °C.
Consider GAGTCCGGAAACGGATTC ((.((((....)))).)), for which, in data set [1], the folding enthalpy was -24.7 kcal/mol. The Tm in data set [2] came to 49.9 °C.
The corresponding values for GAGTCGAAAGACTC (((((....))))) are -29.4 kcal/mol and 60.8 °C.
The corresponding values for GAGTCGACGAAAGTCCTC (((..(((....)))))) are -9.8 kcal/mol and 26.6 °C.
The corresponding values for GAGTCGGGAAACCAACTC ((((.((....)).)))) are -30.7 kcal/mol and 38.9 °C.
As to GAGTCGGGAAACTGACTC (((((.(....).))))), in data set [1], the folding enthalpy is -40.2 kcal/mol. In addition, the Tm in data set [2] came to 52.6 °C.
The corresponding values for GAGTCTGAAAAGACTC ((((((....)))))) are -38 kcal/mol and 59 °C.
Turning to GAGTCTGGAAACAGATTC ((.((((....)))).)), the folding enthalpy in data set [1] was -26.2 kcal/mol. The Tm in data set [2] was determined as 40.9 °C.
In the same order, the values of GAGTGACCGAAAGGTCTC (((..(((....)))))) are -9.86 kcal/mol and 35 °C.
On to GAGTGACGAAAGTCTCTC (((.(((....))).))), for which the folding enthalpy in data set [1] was -32.2 kcal/mol. In addition, the Tm in data set [2] is 50.9 °C.
In the same order, the values of GAGTGAGGAAACTCACTC (((((((....))))))) are -40.6 kcal/mol and 61.6 °C.
As for GAGTGAGGAAACTTGCTC (((..((....))..))), the folding enthalpy in data set [1] is -12.9 kcal/mol. In addition, the Tm in data set [2] amounted to 37.5 °C.
Regarding GAGTGCGAAAGCAACTC ((((((....))).))), the folding enthalpy in data set [1] was -18.8 kcal/mol. Moreover, in data set [2], the Tm is 59 °C.
In the same order, the values of GAGTGCGGAAACGCACCC (.(((((....))))).) are -8.77 kcal/mol and 45.8 °C.
